Experimental data from ChEMBL document CHEMBL1138483, “Toward second generation hepatitis C virus NS3 serine protease inhibitors: discovery of novel P4 modified analogues with improved potency and pharmacokinetic profile” (J Med Chem, 2009).

Tests used:
[1] = Binding affinity to HCV NS3 protease by spectrophotometry; parameters: species or system Hepacivirus hominis
Hepatitis C virus = assay: Antiviral activity against HCV replication in human hepatoma cells by replicon assay; format: functional, Hepacivirus hominis
[2] = Drug level in rat liver at 10 mg/kg, po after 6 hrs; format: ADME, organism-based; parameters: dose 10 mg/kg, route oral; conditions: read-out: Drug uptake
In short: (§1)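 Oral dosing in rats at 10 mpk as a suspension in 0.4% HPMC; liver concentration measured in ng/g tissue at 1 h or 6 h after dosing.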

[3] = AUC (0 to 6 hrs) in rat at 10 mg/kg, po; format: ADME, organism-based; parameters: time < 6 hr, dose 10 mg/kg, route oral; conditions: plasma
[4] = AUC in po dosed rat; format: ADME, organism-based; conditions: plasma
[5] = AUC (0 to 24 hrs) in rat at 10 mg/kg, po; format: ADME, organism-based; parameters: time < 24 hr, dose 10 mg/kg, route oral; conditions: plasma
[6] = Bioavailability in rat at 10 mg/kg, po; format: ADME, organism-based; conditions: in vivo
[7] = Drug level in rat liver at 10 mg/kg, po after 1 hr; format: ADME, organism-based; parameters: dose 10 mg/kg, route oral; conditions: read-out: Drug uptake; in short: as §1
Rattus norvegicus = assay: AUC in rat at 10 mg/kg, po; format: ADME, organism-based, Plasma; parameters: dose 10 mg/kg, route oral; conditions: in vivo

SMILES | Ki [1] | EC90 (Hepatitis C virus) | other results
C#CCCC(NC(=O)[C@@H]1[C@@H]2[C@H](CN1C(=O)[C@@H](NC(=O)N[C@H](COC(=O)NCC)C(C)(C)C)C1(C)CCCCC1)C2(C)C)C(=O)C(=O)NCC (stereo not given in full) | 21 nM | 200 nM | 
C=CCNC(=O)C(=O)C(CCC)NC(=O)[C@@H]1[C@@H]2[C@H](CN1C(=O)[C@@H](NC(=O)N[C@H](COC(=O)NC(C)C)C(C)(C)C)C1(C)CCCCC1)C2(C)C (stereo not given in full) | 24 nM | 150 nM | concentration at 6 h [2]: 808 ng/g; AUC(0-t) at 6 h [3]: 6.6 µM·h
C=CCNC(=O)C(=O)C(CC1CC1)NC(=O)[C@@H]1[C@@H]2[C@H](CN1C(=O)[C@@H](NC(=O)N[C@H](COC(=O)NCC)C(C)(C)C)C1Cc3ccccc3C1)C2(C)C (stereo not given in full) | 50 nM | 400 nM | 
COC[C@@H](NC(=O)N[C@H](C(=O)N1C[C@H]2[C@@H]([C@H]1C(=O)NC(CC1CCC1)C(=O)C(N)=O)C2(C)C)C1Cc2ccccc2C1)C(C)(C)C (stereo not given in full) | 15 nM | 200 nM | AUC [4]: 0.1 µM·h
CCNC(=O)OC[C@@H](NC(=O)N[C@H](C(=O)N1C[C@H]2[C@@H]([C@H]1C(=O)NC(CC1CCC1)C(=O)C(N)=O)C2(C)C)C1(C)CCCCC1)C(C)(C)C (stereo not given in full) | 8 nM | 150 nM | 
CC(C)(C)OC[C@@H](NC(=O)N[C@H](C(=O)N1C[C@H]2[C@@H]([C@H]1C(=O)NC(CC1CCC1)C(=O)C(N)=O)C2(C)C)C1(C)CCCCC1)C(C)(C)C (stereo not given in full) | 100 nM |  | 
COC[C@@H](NC(=O)N[C@H](C(=O)N1C[C@H]2[C@@H]([C@H]1C(=O)NC(CC1CCC1)C(=O)C(N)=O)C2(C)C)C1(C)CCCCC1)C(C)C (stereo not given in full) | 12 nM | 200 nM | 
C#CCCC(NC(=O)[C@@H]1[C@@H]2[C@H](CN1C(=O)[C@@H](NC(=O)N[C@H](COC(=O)NCC)C(C)(C)C)C1(C)CCCCC1)C2(C)C)C(=O)C(=O)NCC=C (stereo not given in full) | 9 nM | 150 nM | AUC(0-t) at 24 h [5]: 26 µM·h; concentration at 6 h [2]: 1110 ng/g; bioavailability [6]: 43%
C=CCNC(=O)C(=O)C(CCC)NC(=O)[C@@H]1[C@@H]2[C@H](CN1C(=O)[C@@H](NC(=O)N[C@H](COC(=O)NCC(C)C)C(C)(C)C)C1(C)CCCCC1)C2(C)C (stereo not given in full) | 58 nM |  | 
C#CCCC(NC(=O)[C@@H]1[C@@H]2[C@H](CN1C(=O)[C@@H](NC(=O)N[C@H](COC(=O)NCC)C1CCCCC1)C1(C)CCCCC1)C2(C)C)C(=O)C(=O)NCC=C (stereo not given in full) | 13 nM | 200 nM | 
COC[C@@H](NC(=O)N[C@H](C(=O)N1C[C@H]2[C@@H]([C@H]1C(=O)NC(CC1CCC1)C(=O)C(N)=O)C2(C)C)C1CCCCC1)C(C)(C)C (stereo not given in full) | 30 nM | 300 nM | 
C=CCNC(=O)C(=O)C(CCC)NC(=O)[C@@H]1[C@@H]2[C@H](CN1C(=O)[C@@H](NC(=O)NC1(COC(=O)NCC)CCCCC1)C1(C)CCCCC1)C2(C)C (stereo not given in full) | 210 nM | 700 nM | 
C=CCNC(=O)C(=O)C(CCC)NC(=O)[C@@H]1[C@@H]2[C@H](CN1C(=O)[C@@H](NC(=O)N[C@H](COC(=O)NCC1CCCCC1)C(C)(C)C)C1(C)CCCCC1)C2(C)C (stereo not given in full) | 130 nM |  | 
C=CCNC(=O)C(=O)C(CCCC)NC(=O)[C@@H]1[C@@H]2[C@H](CN1C(=O)[C@@H](NC(=O)N[C@H](COC(=O)NCC)C(C)(C)C)C1(C)CCCCC1)C2(C)C (stereo not given in full) | 28 nM | 400 nM | 
CC(C)NC(=O)OC[C@@H](NC(=O)N[C@H](C(=O)N1C[C@H]2[C@@H]([C@H]1C(=O)NC(CC1CCC1)C(=O)C(N)=O)C2(C)C)C1Cc2ccccc2C1)C(C)(C)C (stereo not given in full) | 9 nM | 200 nM | 
COC[C@@H](NC(=O)N[C@H](C(=O)N1C[C@H]2[C@@H]([C@H]1C(=O)NC(CC1CCC1)C(=O)C(N)=O)C2(C)C)C1(C)CCCCC1)C(C)(C)C (stereo not given in full) | 24 nM | 150 nM | 
C#CCCC(NC(=O)[C@@H]1[C@@H]2[C@H](CN1C(=O)[C@@H](NC(=O)N[C@H](COC(=O)NCC1CC1)C(C)(C)C)C1(C)CCCCC1)C2(C)C)C(=O)C(=O)NCC=C (stereo not given in full) | 7 nM | 70 nM | concentration at 6 h [2]: 581 ng/g; AUC(0-t) at 6 h [3]: 5 µM·h
COC[C@@H](NC(=O)N[C@H](C(=O)N1C[C@H]2[C@@H]([C@H]1C(=O)NC(CC1CCC1)C(=O)C(N)=O)C2(C)C)C1(C)CCCC1)C(C)(C)C (stereo not given in full) | 22 nM | 400 nM | 
C#CCCC(NC(=O)[C@@H]1[C@@H]2[C@H](CN1C(=O)[C@@H](NC(=O)NC1(COC(=O)NCC)CCCCC1)C1(C)CCCCC1)C2(C)C)C(=O)C(=O)NCC=C (stereo not given in full) | 9 nM | 600 nM | 
CCNC(=O)OC[C@@H](NC(=O)N[C@H](C(=O)N1C[C@H]2[C@@H]([C@H]1C(=O)NC(CC1CCC1)C(=O)C(N)=O)C2(C)C)C1Cc2ccccc2C1)C(C)(C)C (stereo not given in full) | 7 nM | 100 nM | concentration at 1 h [7]: 244 ng/g; AUC (Rattus norvegicus): 0.3 µM·h
CC(C)(C)NC(=O)N[C@H](C(=O)N1C[C@H]2[C@@H]([C@H]1C(=O)NC(CC1CCC1)C(=O)C(N)=O)C2(C)C)C(C)(C)C (stereo not given in full) [BOCEPREVIR] | 14 nM | 350 nM | 

The remaining molecules from weak to strong by Ki [1], led by results:

Ki [1] | EC90 (Hepatitis C virus) | SMILES | other results
170 nM |  | CCC[C@@](C)(COC)NC(=O)N[C@H](C(=O)N1C[C@H]2[C@@H]([C@H]1C(=O)NC(CC1CCC1)C(=O)C(N)=O)C2(C)C)C1(C)CCCCC1 (stereo not given in full) | 
130 nM |  | CC(C)(C)[C@H](NC(=O)N[C@H](COCc1ccccc1)C(C)(C)C)C(=O)N1C[C@H]2[C@@H]([C@H]1C(=O)NC(CC1CCC1)C(=O)C(N)=O)C2(C)C (stereo not given in full) | 
120 nM |  | CC(C)(C)OCC1(NC(=O)N[C@H](C(=O)N2C[C@H]3[C@@H]([C@H]2C(=O)NC(CC2CCC2)C(=O)C(N)=O)C3(C)C)C2(C)CCCCC2)CCCCC1 (stereo not given in full) | 
120 nM |  | COC[C@@H](NC(=O)N[C@H](C(=O)N1C[C@H]2[C@@H]([C@H]1C(=O)NC(CC1CCC1)C(=O)C(N)=O)C2(C)C)C(C)(C)C)C(C)(C)C (stereo not given in full) | 
84 nM |  | C=CCNC(=O)C(=O)C(CCC)NC(=O)[C@@H]1[C@@H]2[C@H](CN1C(=O)[C@@H](NC(=O)N[C@H](COC(=O)NCC)C1CCCCC1)C1(C)CCCCC1)C2(C)C (stereo not given in full) | 
50 nM |  | COC[C@@](C)(CC(C)C)NC(=O)N[C@H](C(=O)N1C[C@H]2[C@@H]([C@H]1C(=O)NC(CC1CCC1)C(=O)C(N)=O)C2(C)C)C1(C)CCCCC1 (stereo not given in full) | 
33 nM | 400 nM | C=CCNC(=O)C(=O)C(CCC)NC(=O)[C@@H]1[C@@H]2[C@H](CN1C(=O)[C@@H](NC(=O)N[C@H](COC(=O)NCC)C(C)(C)C)C1Cc3ccccc3C1)C2(C)C (stereo not given in full) | AUC(0-t) at 6 h [3]: 0.7 µM·h
32 nM | 100 nM | C=CCNC(=O)C(=O)C(CCC)NC(=O)[C@@H]1[C@@H]2[C@H](CN1C(=O)[C@@H](NC(=O)N[C@H](COC(=O)NCC1CC1)C(C)(C)C)C1(C)CCCCC1)C2(C)C (stereo not given in full) | 
28 nM | 150 nM | C=CCNC(=O)C(=O)C(CCC)NC(=O)[C@@H]1[C@@H]2[C@H](CN1C(=O)[C@@H](NC(=O)N[C@H](COC(=O)NCC)C(C)(C)C)C1(C)CCCCC1)C2(C)C (stereo not given in full) | 
23 nM | 400 nM | C=CCNC(=O)C(=O)C(CCCC)NC(=O)[C@@H]1[C@@H]2[C@H](CN1C(=O)[C@@H](NC(=O)N[C@H](COC(=O)NCC)C(C)(C)C)C1Cc3ccccc3C1)C2(C)C (stereo not given in full) | 
23 nM | 300 nM | CN(C)C(=O)OC[C@@H](NC(=O)N[C@H](C(=O)N1C[C@H]2[C@@H]([C@H]1C(=O)NC(CC1CCC1)C(=O)C(N)=O)C2(C)C)C1Cc2ccccc2C1)C(C)(C)C (stereo not given in full) | 
20 nM | 250 nM | C#CCCC(NC(=O)[C@@H]1[C@@H]2[C@H](CN1C(=O)[C@@H](NC(=O)N[C@H](COC(=O)NCC1CCCCC1)C(C)(C)C)C1(C)CCCCC1)C2(C)C)C(=O)C(=O)NCC=C (stereo not given in full) | 
16 nM | 200 nM | C#CCCC(NC(=O)[C@@H]1[C@@H]2[C@H](CN1C(=O)[C@@H](NC(=O)N[C@H](COC(=O)NCC)C(C)(C)C)C1(C)CCCCC1)C2(C)C)C(=O)C(=O)NCCC (stereo not given in full) | 
12 nM | 200 nM | CC(C)(C)NC(=O)OC[C@@H](NC(=O)N[C@H](C(=O)N1C[C@H]2[C@@H]([C@H]1C(=O)NC(CC1CCC1)C(=O)C(N)=O)C2(C)C)C1Cc2ccccc2C1)C(C)(C)C (stereo not given in full) | 
10 nM | 600 nM | CCNC(=O)OC[C@@H](NC(=O)N[C@H](C(=O)N1C[C@H]2[C@@H]([C@H]1C(=O)NC(CC1CCC1)C(=O)C(N)=O)C2(C)C)C1CCCCC1)C(C)(C)C (stereo not given in full) | 
10 nM | 550 nM | C#CCCC(NC(=O)[C@@H]1[C@@H]2[C@H](CN1C(=O)[C@@H](NC(=O)N[C@H](COC(=O)NCC)C(C)(C)C)C1Cc3ccccc3C1)C2(C)C)C(=O)C(=O)NCC=C (stereo not given in full) | 
9 nM | 70 nM | C#CCCC(NC(=O)[C@@H]1[C@@H]2[C@H](CN1C(=O)[C@@H](NC(=O)N[C@H](COC(=O)NCC(C)C)C(C)(C)C)C1(C)CCCCC1)C2(C)C)C(=O)C(=O)NCC=C (stereo not given in full) | concentration at 6 h [2]: 750 ng/g; AUC(0-t) at 6 h [3]: 4.9 µM·h
9 nM | 250 nM | CCNC(=O)OC[C@@H](NC(=O)N[C@H](C(=O)N1C[C@H]2[C@@H]([C@H]1C(=O)NC(CC1CCC1)C(=O)C(N)=O)C2(C)C)C(C)(C)C)C(C)(C)C (stereo not given in full) | 
9 nM | 200 nM | CNC(=O)OC[C@@H](NC(=O)N[C@H](C(=O)N1C[C@H]2[C@@H]([C@H]1C(=O)NC(CC1CCC1)C(=O)C(N)=O)C2(C)C)C1Cc2ccccc2C1)C(C)(C)C (stereo not given in full) | 
8 nM | 150 nM | C#CCCC(NC(=O)[C@@H]1[C@@H]2[C@H](CN1C(=O)[C@@H](NC(=O)N[C@H](COC(=O)NC(C)C)C(C)(C)C)C1(C)CCCCC1)C2(C)C)C(=O)C(=O)NCC=C (stereo not given in full) | concentration at 6 h [2]: 1110 ng/g; AUC(0-t) at 6 h [3]: 7.9 µM·h
7 nM | 200 nM | CCNC(=O)OC[C@@H](NC(=O)N[C@H](C(=O)N1C[C@H]2[C@@H]([C@H]1C(=O)NC(CC1CC1)C(=O)C(N)=O)C2(C)C)C1Cc2ccccc2C1)C(C)(C)C (stereo not given in full) | 
